21 compounds from ChEMBL document CHEMBL4346763, “Incorporation of a chiral gem-disubstituted nitrogen heterocycle yields an oxazolidinone antibiotic with reduced mitochondrial toxicity” (Bioorg Med Chem Lett, 2019) can be followed below.

Data set [1] is described as follows: Inhibition of protein synthesis in mitochondria (unknown origin) assessed as [35S]methionine incorporation incubated for 15 to 120 mins by paper disk assay. Also on record: species or system Homo sapiens.
The test system of data set [2] is Staphylococcus aureus. Put plainly: Antibacterial activity against Staphylococcus aureus JC9213 by CLSI based broth dilution assay. Type of data set: functional. On the technique in general: Dilution methods test growth across graded concentrations, often in twofold steps.
The test system of data set [3] is Staphylococcus aureus. In words: Antibacterial activity against methicillin-sensitive Staphylococcus aureus ATCC 8235-4 measured after 16 hrs by broth microdilution method. In kind it is functional. The conditions noted are these: ATCC 8235-4, 16 h. A digest of the protocol: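 Overnight culture diluted 1:200 into plates, sealed, shaken at 150 RPM at 37 °C for 16 h, then OD600 read. MIC defined as the concentration giving at least 90% growth inhibition relative to DMSO-treated wells; μM converted to μg/mL and rounded to nearest integer.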

For data set [4], the system named is Staphylococcus aureus. Put plainly: Antibacterial activity against methicillin-sensitive Staphylococcus aureus ATCC 8235-4 at 6 ug/ml measured after 16 hrs by broth microdilution method relative to control. Particulars: ATCC 8235-4, 16 h. In kind it is functional. A digest of the protocol: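 Overnight S. aureus 8235-4 culture diluted 1:200 into LB broth containing compound at 4–22 μM in 2 μM steps. Plates sealed and shaken at 150 rpm, 37 °C, 16 h. OD600 read, and growth inhibition expressed relative to DMSO carrier-only wells. μM values converted to μg/mL and rounded to the nearest integer.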

The test system of data set [5] is Staphylococcus aureus. Put plainly: Antibacterial activity against methicillin-resistant Staphylococcus aureus ATCC 43300 measured after 18 hrs by broth microdilution method. Particulars: ATCC 43300, 18 h. In kind it is functional. A digest of the protocol: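 S. aureus ATCC 43300 grown overnight in cation-adjusted Mueller Hinton broth at 37 °C, diluted 40-fold and regrown 1.5-3 h to mid-log. Inoculum 5×10^5 CFU/mL added to 8-point 1:2 serial dilutions from a top final concentration of 32 μg/mL or 20 μM, DMSO ≤0.5%, in duplicate. Incubated 18 h at 37 °C without shaking.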

In another data set the target is Cytochrome P450 3A4 (Homo sapiens, UniProt P08684). Put plainly: Inhibition of CYP3A4 (unknown origin). In kind it is ADME.
Sequence of Cytochrome P450 3A4 (P08684 whole entry): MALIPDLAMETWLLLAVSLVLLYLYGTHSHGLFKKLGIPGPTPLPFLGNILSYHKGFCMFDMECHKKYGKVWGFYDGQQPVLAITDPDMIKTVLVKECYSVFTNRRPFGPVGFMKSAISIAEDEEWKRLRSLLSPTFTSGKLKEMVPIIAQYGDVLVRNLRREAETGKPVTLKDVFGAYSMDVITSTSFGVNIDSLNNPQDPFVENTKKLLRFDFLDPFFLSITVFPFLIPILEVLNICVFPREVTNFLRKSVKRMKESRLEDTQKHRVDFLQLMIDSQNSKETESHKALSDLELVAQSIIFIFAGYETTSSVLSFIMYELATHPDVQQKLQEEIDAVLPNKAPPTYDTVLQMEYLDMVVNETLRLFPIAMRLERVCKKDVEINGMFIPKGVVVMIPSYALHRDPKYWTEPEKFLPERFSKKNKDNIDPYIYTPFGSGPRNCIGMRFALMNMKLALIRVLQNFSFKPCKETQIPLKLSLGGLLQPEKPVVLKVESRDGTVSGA
Data set [6] is described as follows: Stability in gastric pH assessed as compound remaining after 24 hrs relative to control. Type of data set: physicochemical.
Another data set concerns the target Cytochrome P450 2C19 (Homo sapiens, UniProt P33261). Put plainly: Inhibition of CYP2C19 (unknown origin). Type of data set: ADME.
A further data set deals with Cytochrome P450 2D6 (Homo sapiens, UniProt P10635). In words: Inhibition of CYP2D6 (unknown origin). In kind it is ADME.
Sequence of Cytochrome P450 2D6 (P10635 whole entry): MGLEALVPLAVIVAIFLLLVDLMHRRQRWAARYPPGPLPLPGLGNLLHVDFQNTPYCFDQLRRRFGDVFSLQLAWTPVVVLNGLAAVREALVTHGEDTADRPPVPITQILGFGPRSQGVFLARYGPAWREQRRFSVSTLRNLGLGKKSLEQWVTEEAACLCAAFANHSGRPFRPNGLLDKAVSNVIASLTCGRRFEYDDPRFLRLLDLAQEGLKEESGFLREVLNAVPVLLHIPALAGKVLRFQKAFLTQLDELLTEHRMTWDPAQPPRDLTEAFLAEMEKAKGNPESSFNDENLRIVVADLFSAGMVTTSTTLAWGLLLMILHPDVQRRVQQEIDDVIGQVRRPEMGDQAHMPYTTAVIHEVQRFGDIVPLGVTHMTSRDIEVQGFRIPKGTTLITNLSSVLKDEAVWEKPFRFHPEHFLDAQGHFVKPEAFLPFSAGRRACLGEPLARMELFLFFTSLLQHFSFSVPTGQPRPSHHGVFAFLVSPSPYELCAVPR
A further data set concerns HepG2. In words: Cytotoxicity against human HepG2 cells assessed as reduction in cell viability by CellTiter-Glo assay. Type of data set: cell-based.
Data set [7] in a line: Aqueous solubility of compound. Type of data set: physicochemical. The conditions noted are these: buffer.
A short description of data set [8]: Half life in mouse hepatocytes.
Another data set deals with T1, Cytochrome P450 1A2 (Homo sapiens, UniProt P05177).
T1 sequence (P05177 whole entry): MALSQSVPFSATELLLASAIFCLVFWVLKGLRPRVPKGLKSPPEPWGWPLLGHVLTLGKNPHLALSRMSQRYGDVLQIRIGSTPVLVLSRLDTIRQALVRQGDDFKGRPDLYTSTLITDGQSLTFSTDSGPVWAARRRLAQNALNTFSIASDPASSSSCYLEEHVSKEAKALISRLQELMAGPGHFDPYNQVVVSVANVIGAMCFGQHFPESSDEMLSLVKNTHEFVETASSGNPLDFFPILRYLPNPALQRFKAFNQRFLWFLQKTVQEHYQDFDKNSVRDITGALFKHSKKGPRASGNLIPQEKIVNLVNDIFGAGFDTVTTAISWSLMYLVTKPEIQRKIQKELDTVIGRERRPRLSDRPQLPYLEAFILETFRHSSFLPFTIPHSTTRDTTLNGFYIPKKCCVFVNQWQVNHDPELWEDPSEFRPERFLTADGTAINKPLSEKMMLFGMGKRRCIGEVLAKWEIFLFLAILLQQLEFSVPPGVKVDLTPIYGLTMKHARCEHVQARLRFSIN
Put plainly: Inhibition of CYP1A2 (unknown origin). In kind it is ADME.

The target in the next data set is Cytochrome P450 2C9 (Homo sapiens, UniProt P11712). Put plainly: Inhibition of CYP2C9 (unknown origin). In kind it is ADME.
Sequence of Cytochrome P450 2C9 (P11712 whole entry): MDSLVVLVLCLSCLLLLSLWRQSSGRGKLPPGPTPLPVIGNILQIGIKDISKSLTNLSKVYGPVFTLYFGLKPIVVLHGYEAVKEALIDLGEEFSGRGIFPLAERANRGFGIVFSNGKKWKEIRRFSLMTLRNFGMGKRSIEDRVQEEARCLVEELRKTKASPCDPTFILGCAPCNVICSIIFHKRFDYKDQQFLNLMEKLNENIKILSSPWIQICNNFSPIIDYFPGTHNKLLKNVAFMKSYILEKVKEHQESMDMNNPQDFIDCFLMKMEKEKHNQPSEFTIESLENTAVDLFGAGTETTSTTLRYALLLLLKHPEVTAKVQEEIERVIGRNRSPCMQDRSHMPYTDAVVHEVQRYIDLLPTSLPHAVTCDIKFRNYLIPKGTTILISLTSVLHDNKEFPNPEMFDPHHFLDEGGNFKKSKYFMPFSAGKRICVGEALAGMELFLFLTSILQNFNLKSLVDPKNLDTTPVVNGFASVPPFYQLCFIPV
For data set [9], the system named is Staphylococcus aureus. In words: Antibacterial activity against methicillin-resistant Staphylococcus aureus ATCC 43300 at 6 ug/ml measured after 18 hrs by broth microdilution method relative to control. In kind it is functional. The conditions noted are these: ATCC 43300, 18 h.

As usually defined, the IC50 is the concentration at which inhibition is half-maximal. The term MIC denotes the lowest concentration found to suppress growth. Read a low MIC as a more susceptible organism. The inhibition is the change of the read-out against control, counted positive when it falls. In general, EC50 refers to the concentration at which the effect is half-maximal. Broadly, the solubility is the dissolved amount per volume that the medium holds.

In brackets after ≈: the same amount, converted by molar mass.

Sequence of Cytochrome P450 2C19 (P33261 whole entry): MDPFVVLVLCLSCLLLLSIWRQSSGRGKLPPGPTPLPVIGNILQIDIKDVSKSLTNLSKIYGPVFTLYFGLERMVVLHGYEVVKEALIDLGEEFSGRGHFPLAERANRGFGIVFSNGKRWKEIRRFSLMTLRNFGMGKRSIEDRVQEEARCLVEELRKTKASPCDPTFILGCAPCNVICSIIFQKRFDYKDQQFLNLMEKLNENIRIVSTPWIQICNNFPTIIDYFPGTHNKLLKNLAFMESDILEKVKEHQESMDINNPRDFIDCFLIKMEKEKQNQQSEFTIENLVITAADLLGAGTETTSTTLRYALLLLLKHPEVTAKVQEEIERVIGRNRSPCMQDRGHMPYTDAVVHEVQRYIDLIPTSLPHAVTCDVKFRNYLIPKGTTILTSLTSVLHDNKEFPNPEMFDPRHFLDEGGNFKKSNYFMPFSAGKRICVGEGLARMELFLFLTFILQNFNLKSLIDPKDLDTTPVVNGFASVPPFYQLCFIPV

Consider `CC(=O)NC[C@H]1CN(c2ccc(C3=CCOCC3)c(F)c2)C(=O)O1`, for which, in data set [1], the IC50 was found to be 0.95 µg/mL (≈ 2.84 µM). In addition, it took 1 µg/mL (≈ 2.99 µM) to inhibit growth against Staphylococcus aureus [2] (MIC).
The matching figures for `CC(=O)NC[C@H]1CN(c2ccc(-n3cncn3)c(F)c2)C(=O)O1`: 1.7 µg/mL (≈ 5.32 µM) and 4 µg/mL (≈ 12.5 µM).
`C/N=c1\ccc(-c2ccc(N3C[C@H](CNC(C)=O)OC3=O)cc2F)ccc1O`: in data set [1], the IC50 is 0.83 µg/mL (≈ 2.15 µM). Also, the lowest concentration to inhibit growth with Staphylococcus aureus [2] (MIC) was 2 µg/mL (≈ 5.19 µM).
Regarding `CC(=O)NC[C@H]1CN(c2ccc(N3CCOC4(CCN(C)C4)C3)c(F)c2)C(=O)O1` (some centres undefined), the MIC in the data set with Staphylococcus aureus [3] was > 32 µg/mL.
For `CC(=O)NC[C@H]1CN(c2ccc(N3CCOC4(CCOC4)C3)c(F)c2)C(=O)O1` (some centres undefined), the inhibition at 6 µg/mL in the data set on Staphylococcus aureus [4] came out at 65%.
In the case of `CC(=O)NC[C@H]1CN(c2ccc(N3CCOC(C)(CCCOC(C)=O)C3)c(F)c2)C(=O)O1` (some centres undefined), the MIC in the data set on Staphylococcus aureus [3] was > 32 µg/mL.
Turning to `CC(=O)NC[C@H]1CN(c2ccc(N3CCOC(C)(CCCO)C3)c(F)c2)C(=O)O1` (some centres undefined), in the data set with Staphylococcus aureus [5], the minimum inhibitory concentration (MIC) was > 32 µg/mL.
Consider `CC(=O)NC[C@H]1CN(c2ccc(N3CCOC(C)(CCN(C)C)C3)c(F)c2)C(=O)O1` (some centres undefined), for which, in the data set with Staphylococcus aureus [3], the MIC was > 32 µg/mL.
The compound `CC(=O)NC[C@H]1CN(c2ccc(N3CCOC(C)(C)C3)c(F)c2)C(=O)O1` yielded an MIC against Staphylococcus aureus [5] of 8 µg/mL (≈ 21.9 µM).
`CC(=O)NC[C@H]1CN(c2ccc(N3CCO[C@]4(CCCOC4)C3)c(F)c2)C(=O)O1`: the INH on Cytochrome P450 3A4, on Cytochrome P450 2C19, on Cytochrome P450 2D6, on Cytochrome P450 1A2 and on Cytochrome P450 2C9 was > 100 µM each time. The Stability in data set [6] is recorded as 89%. Moreover, the MIC with Staphylococcus aureus [3] was determined as 9 µg/mL (≈ 22.1 µM). Also, the EC50 with HepG2 is > 30 µM. In addition, the solubility in data set [7] is > 48.49 µg/mL. Further, in data set [8], the t1/2 came out at 2.138 h.
As to `C=CCC1(C)CN(c2ccc(N3C[C@H](CNC(C)=O)OC3=O)cc2F)CCO1` (some centres undefined), the MIC against Staphylococcus aureus [5] was found to be 16 µg/mL (≈ 40.9 µM).
As to `CC(=O)NC[C@H]1CN(c2ccc(N3CCO[C@@]4(CCCOC4)C3)c(F)c2)C(=O)O1`, the INH at Cytochrome P450 3A4, at Cytochrome P450 2C19, on Cytochrome P450 2D6, at Cytochrome P450 1A2 and at Cytochrome P450 2C9 was > 100 µM in each case. In [6], the Stability stood at 94%. The MIC in the data set with Staphylococcus aureus [3] is 6 µg/mL (≈ 14.7 µM); in the data set with Staphylococcus aureus [5], 5 µg/mL (≈ 12.3 µM). Further, in the data set on HepG2, the EC50 was > 30 µM. The solubility in data set [7] was > 52.15 µg/mL. This compound registered a t1/2 in data set [8] of 2.83 h.
For the compound `CCCC1(CO)CN(c2ccc(N3C[C@H](CNC(C)=O)OC3=O)cc2F)CCO1` (some centres undefined), in the data set on Staphylococcus aureus [4], 6 µg/mL produced 48% inhibition.
In turn, `CC(=O)NC[C@H]1CN(c2ccc(N3CCOC4(CCCOC4)C3)c(F)c2)C(=O)O1` (some centres undefined) returned an MIC against Staphylococcus aureus [3] of 7 µg/mL (≈ 17.2 µM).
For the compound `CC(=O)NC[C@H]1CN(c2ccc(N3CCOC4(CCCN(C(C)=O)C4)C3)c(F)c2)C(=O)O1` (some centres undefined), the inhibition at 6 µg/mL in the data set with Staphylococcus aureus [4] and in the data set with Staphylococcus aureus [9] was 18% in each case.
In the case of `CCCC1(C)CN(c2ccc(N3C[C@H](CNC(C)=O)OC3=O)cc2F)CCO1` (some centres undefined), in the data set with Staphylococcus aureus [5], the minimum inhibitory concentration (MIC) was determined as 16 µg/mL (≈ 40.7 µM).
For the compound `CC(=O)NC[C@H]1CN(c2ccc(N3CCOC4(CCNC4)C3)c(F)c2)C(=O)O1` (some centres undefined), the MIC against Staphylococcus aureus [3] was > 32 µg/mL.
In the case of `C=CCC1(COCc2ccccc2)CN(c2ccc(N3C[C@H](CNC(C)=O)OC3=O)cc2F)CCO1` (some centres undefined), the MIC against Staphylococcus aureus [3] was > 32 µg/mL.
Still for that read-out and setting: then `CC(=O)NC[C@H]1CN(c2ccc(N3CCOC4(CCCNC4)C3)c(F)c2)C(=O)O1` (some centres undefined), with > 32 µg/mL.
In the case of `CC(=O)NC[C@H]1CN(c2ccc(N3CCN(C(=O)CO)CC3)c(F)c2)C(=O)O1` [EPEREZOLID], the IC50 in [1] turned out to be 4.2 µg/mL (≈ 10.6 µM). For the same compound, in the data set on Staphylococcus aureus [2], the MIC worked out at 2 µg/mL (≈ 5.07 µM).
Take `CC(=O)NC[C@H]1CN(c2ccc(N3CCOCC3)c(F)c2)C(=O)O1` [LINEZOLID]: the INH on Cytochrome P450 3A4, at Cytochrome P450 2C19, on Cytochrome P450 2D6, on Cytochrome P450 1A2 and at Cytochrome P450 2C9 was > 100 µM throughout. Further, the Stability in [6] worked out at 98%. In data set [1], the IC50 came out at 12.8 µg/mL (≈ 37.9 µM). Besides, the EC50 in the data set with HepG2 is > 30 µM. For the same compound, the t1/2 in data set [8] was > 3.613 h. In the data set on Staphylococcus aureus [5], this compound had a minimum inhibitory concentration (MIC) of 1 µg/mL (≈ 2.96 µM).
